Compound activity deposited in PubChem by several laboratories.
In the library only some 2.9% were active in any assay of this set; here they are far more common.
ATG4B inh: blocks human ATG4B protease cleavage of LC3 substrate | Q9Y4P1 | ATG4B cleavage of LC3-PLA2, NBD-HPC fluorescence, 1 h | inhibition, % at 8.33 µM | 0.51% of 340,000 active | AID 504462; in the data active = inhibition above about 40%
PRMT1 FP inh: inhibitors of human PRMT1 | Q99873 | recombinant PRMT1, activity-based probe fluorescence polarization | inhibition, % at 2.79 µM | 1.3% of 370,000 active | AID 652257;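 active = inhibition above about 21% made by adding two undisclosed values, limit read from the data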
HTRA1 inh: blocks human HTRA1 serine peptidase. Q92743. recombinant HTRA1, FP-rhodamine activity-based probe, fluorescence polarization. inhibition, % at 5.96 µM. 0.5% of 340,000 active. AID 504803; in the data active = inhibition above about 36%;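 also: 0% = enzyme with DMSO and 100% = wells lacking enzyme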
Target sequence (Q92743 whole entry, looked up): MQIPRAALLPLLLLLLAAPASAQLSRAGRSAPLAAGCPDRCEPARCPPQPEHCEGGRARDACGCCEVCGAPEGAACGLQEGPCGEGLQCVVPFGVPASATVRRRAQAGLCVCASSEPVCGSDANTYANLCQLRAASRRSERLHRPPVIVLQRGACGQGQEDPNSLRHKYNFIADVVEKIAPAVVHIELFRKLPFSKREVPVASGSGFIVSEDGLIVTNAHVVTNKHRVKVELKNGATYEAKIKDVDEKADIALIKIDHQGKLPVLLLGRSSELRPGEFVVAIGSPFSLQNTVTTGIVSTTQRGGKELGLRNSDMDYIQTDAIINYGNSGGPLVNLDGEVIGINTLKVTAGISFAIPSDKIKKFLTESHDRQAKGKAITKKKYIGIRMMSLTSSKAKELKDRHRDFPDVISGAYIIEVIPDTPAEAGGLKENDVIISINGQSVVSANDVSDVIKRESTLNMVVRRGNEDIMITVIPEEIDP
SIAE inh: human SIAE inhibition, primary screen. AID 1053197. inhibition, % at 9.66 µM. 0.69% of 370,000 active. SIAE FP-Rh probe binding, fluorescence polarization;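 active = inhibition above a cutoff: mean of compounds within the control limits plus 3 SD of those, cut at about 17% in these data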;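 also: 0% = plate median of compound wells and 100% = probe without SIAE protein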
TCR CD3 inh: inhibitors of human TCR-CD3 interaction | inhibition, % at 9.4 µM | AID 651800 | 0.37% of 360,000 active | TAMRA-labeled TCR probe fluorescence, biochemical; in the data active = inhibition above about 19%;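 also: recombinant mutant TCR 2C K166C tagged with TAMRA read by polarization; 0% = receptor in buffer alone and 100% = receptor with positive control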
mABHD4 FP: inhibits mouse alpha/beta hydrolase domain 4; Q8VD66; purified mABHD4, FP-Rh probe fluorescence polarization; inhibition, % at 8.92 µM; 0.54% of 370,000 active;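 active = inhibition exceeding the mean over every tested compound plus 3 SD, cut at about 30% in these data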;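 also: 0% = plate median of compound wells and 100% = S159A mutant with DMSO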
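Material: mouse ABHD4 enzyme, wild type; Benchmarks: S159A mutant high control, sample median low control; Buffer or medium: HEPES pH 7.0, NaCl, Pluronic buffer; Signal: fluorescence polarization; Read-out: percent inhibition of probe binding, normalized to plate controls; Timing: pre-incubation 45 min, probe exposure 60 min, at 25 °C; Dosing: 8.92 µM, single dose.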
ATG4B conf: ATG4B (human) inhibition, single-dose confirmed. shares compounds with ATG4B inh. ATG4B protease fluorescent substrate cleavage assay. inhibition, % at 8.33 µM. 92% of 320 active. AID 504757; in the data active = inhibition above about 39%
PLA2 counter: counter-screen for ATG4B inhibitors: human phospholipase A2. 66% of 1,600 active. AID 588402. purified PLA2, NBD-C6-HPC fluorescence, 45 min. inhibition, % at 8.33 µM. shares compounds with ATG4B inh; in the data active = inhibition above about 50%
Target sequence (P04054 whole entry, looked up): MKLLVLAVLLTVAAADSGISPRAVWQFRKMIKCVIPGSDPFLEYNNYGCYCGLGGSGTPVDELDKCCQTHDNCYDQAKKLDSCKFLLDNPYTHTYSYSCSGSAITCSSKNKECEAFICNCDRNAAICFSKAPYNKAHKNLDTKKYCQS
* hit, by the source's call; . = no result shown.

SMILES | ATG4B inh | PRMT1 FP inh | HTRA1 inh | SIAE inh | TCR CD3 inh | mABHD4 FP | PLA2 counter | others
O=C(O)c1[nH]c2ccccc2c1C(c1cc(Cl)cc([N+](=O)[O-])c1O)c1c(C(=O)O)[nH]c2ccccc12 | 58* | 6 | 35 | 0 | 1 | 68* | 40 | ATG4B conf=30
C(=N\Nc1nc(N2CCCCC2)nc(N2CCCCC2)n1)/c1c[nH]c2ccccc12 | -5 | -3 | 4 | 14 | 10 | 9 | .
CCc1ccc(O)c(N=Cc2cccc(C)c2O)c1 | 19 | 2 | 26 | 9 | 0 | 20 | .
Cc1ccccc1/[N+]([O-])=C/c1cccs1 | -4 | 6 | 7 | 1 | 7 | 3 | .
Cc1c(Cl)cccc1NC(=S)NCCc1ccc(Cl)cc1 | 86* | 1 | -30 | -6 | -6 | -15 | 89*
O=C(CSc1ccc(Cl)cc1)Nc1ccccc1Oc1ccccc1 | 40* | 1 | -5 | 3 | -4 | -13 | 15
NC(=O)C1CCN(c2nc(-c3cccs3)cs2)CC1 | 45* | . | 2 | . | . | . | 54*
CN(C)S(=O)(=O)c1ccc2[nH]cc(/C=C/c3nc4ccccc4c(=O)n3-c3ccccc3)c2c1 | 42* | 0 | -5 | -3 | 1 | -1 | 9 | ATG4B conf=105*
O=C(CCCN1C(=O)/C(=C/c2ccccc2Cl)SC1=S)NNC(=O)c1ccccc1 | 50* | 1 | -2 | -5 | -1 | -36 | 31 | ATG4B conf=55*
CC(C)c1ccc(NC2CCCN(C(=O)c3cc(C(C)C)[nH]n3)C2)cc1 (centres undefined) | 43* | 1 | -5 | 2 | 3 | 5 | 46 | ATG4B conf=74*
Cc1ccc(/C=C2\SC(=S)N(C(Cc3ccccc3)C(=O)O)C2=O)cc1 (centres undefined) | 48* | 4 | -25 | 16 | -3 | 2 | 22 | ATG4B conf=79*
CCOC(=O)[C@@]12CCCC=C1N(CCc1ccc(Cl)cc1)C(=O)[C@H]2CC(=O)NCc1cccc(C(F)(F)F)c1 | . | 0 | . | -3 | . | -8 | .
CCCn1c(C)cc(C(=O)COc2ccc(C)nc2[N+](=O)[O-])c1C | 18 | -1 | -6 | 3 | 3 | 0 | .
Cc1[nH]c2ccccc2c1C(=O)C(C)OC(=O)c1ccc(NC(=O)CC#N)cc1 (centres undefined) | -9 | -2 | -60 | -49 | 14 | -73 | .
Cc1ccc(CNC(=O)c2ccc(CS(=O)Cc3ccccc3Cl)o2)cc1 (centres undefined) | 4 | 4 | 2 | -2 | -3 | 7 | .
O=C(COc1ccc(C(=O)c2ccccc2)cc1)NCC1CCCCC1 | 46* | 1 | -18 | -1 | 3 | -1 | 14
CC(C)C[C@H]1COc2cc(Br)ccc2S(=O)(=O)N1Cc1cn(Cc2ccco2)nn1 | . | -4 | . | 0 | . | 7 | .
O=C(Nc1nc(-c2ccccc2)cs1)c1cccc([N+](=O)[O-])c1C(=O)O | 55* | 2 | -1 | -3 | 6 | 2 | 65*
O=C(CCN1CCCCCC1)c1ccccc1 | -3 | -2 | -4 | 1 | 1 | 5 | .
O=C(N[C@H](Cc1ccccc1)C(=O)NCc1ccccn1)[C@H]1O[C@@H](n2ccc(=O)[nH]c2=O)[C@H](O)[C@@H]1O | . | -1 | . | -3 | -1 | -1 | .
Cc1ccc(N=Nc2c(N)nn(-c3ccccc3)c2N)cc1 | 57* | -3 | 4 | 3 | 0 | 9 | 71*
Cc1ccc(NNC(=O)c2ccno2)cc1Cl | 1 | -8 | 9 | 1 | -4 | 5 | .
Cc1ccc(C2CC(C(F)F)n3ncc(C(=O)Nc4cnn(Cc5ccccc5C)c4)c3N2)cc1 (centres undefined) | 54* | 1 | -10 | 6 | 7 | 3 | 71*
CC(C)c1cc(C(C)C)c(S(=O)(=O)N2CCC(C(=O)NCC3COCCO3)CC2)c(C(C)C)c1 (centres undefined) | . | 1 | . | -1 | . | -6 | .
CCN(CC)CCSc1nc(O)c(Cc2ccccc2)c(=O)n1-c1ccccc1 | 11 | 20 | -3 | 4 | -8 | 10 | .
SMILES | ATG4B inh | PRMT1 FP inh | HTRA1 inh | SIAE inh | TCR CD3 inh | mABHD4 FP | PLA2 counter | others
Cc1[nH]c2ccccc2c1CC(=O)Nc1ccc(Nc2cccnc2)c(-c2cc(C(F)(F)F)cc(C(F)(F)F)c2)c1 | . | 3 | . | -1 | -10 | 7 | .
CCOc1cc(/C=C2\CCC/C(=C\c3cc(Cl)c(O)c(OCC)c3)C2=O)cc(Cl)c1O | 44* | -1 | 11 | -3 | 10 | 5 | 51*
N#Cc1cnn(-c2nc(SCc3ccccc3)nc3sc4c(c23)CCCC4)c1N | 43* | 6 | -1 | -17 | -6 | -14 | 59*
COC(=O)[C@]12C[C@H](CC(=O)N3CCOCC3)C(=O)N(Cc3ccco3)C1=C[C@H](COCc1ccccc1)O[C@@H]2C | . | 0 | . | -2 | . | 3 | .
Cc1c(Cl)c([N+](=O)[O-])nn1CCCC(=O)Nc1sc2c(c1C#N)CCC2 | 49* | 8 | -8 | 10 | 4 | -1 | 65*
COc1cc(-n2c(C)nc3cc(C(=O)N4CCCC4)ccc32)cc(OC)c1OC | . | 2 | . | -8 | . | -6 | .
CN(CCO)c1cccc2c1S(=O)(=O)N(Cc1cn(Cc3ccc(Cl)cc3)nn1)Cc1ccccc1O2 | . | -2 | . | 1 | . | 4 | .
COc1ccc(C(=O)/C=C/c2cccc(OCc3ccccc3)c2)cc1CSCC(=O)O | 49* | 11 | -32 | -28 | 2 | -41 | 61*
COc1ccc(CN2C/C(=C/c3ccc(C)cc3)N3C(=O)C[C@@H](c4ccccc4)N=C23)c(OC)c1 | . | -1 | . | 4 | . | -7 | .
COc1c(/C=N/Nc2nc(N3CCCCC3)nc(N3CCCCC3)n2)cccc1[N+](=O)[O-] | 0 | 5 | 2 | 0 | -3 | 4 | .
COC(=O)CN1CCN(C(=O)c2nocc2C)CC1 | . | -5 | . | 2 | . | 1 | .
Cc1ccc(NS(=O)(=O)c2cc([N+](=O)[O-])ccc2NNC(=S)Nc2cccc(Cl)c2)c(C)c1 | 88* | . | 19 | . | . | . | 101*
CC(C)CNS(=O)(=O)/C=C/c1ccccc1CCNC(=O)OC(C)(C)C | . | 2 | . | 0 | . | 1 | .
CC1(C)C2CCC1(C)C1(C2)NC(=O)c2ccccc2O1 (centres undefined) | 45* | 0 | 0 | 1 | -6 | 2 | 34 | ATG4B conf=70*
S=c1[nH]nc(-c2cc(-c3ccccc3)n[nH]2)n1/N=C/c1c(Cl)cccc1Cl | -4 | 6 | -10 | -16 | -2 | 8 | .
CCN(CC)c1ccc(/C=C2/C(=O)ON=C2C)cc1 | 8 | -17 | -1 | -14 | -2 | -3 | .
CCc1c(O)nc(SCC(=O)Nc2ccc(OC)cc2)n(C2CCCCC2)c1=O | 4 | 12 | -6 | 6 | -4 | 3 | .
